Source: ChEMBL document CHEMBL6096655, “Discovery of a novel, selective CK2 inhibitor class with an unusual basic scaffold” (Eur J Med Chem, 2025)
Values belong to the compound of their own block, whether it stands above or below them. Calls of active or inactive are those of the source. No cut-off for these calls is given here.

How the values were obtained:
786-0 [1] = assay: Antiproliferative activity against human 786-0 cells assessed as inhibition of cell growth at 30 uM measured after 3 to 4 days by MTT assay relative to control; assay type: functional; conditions: time 3-4 day
Method in brief: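 786-O cells (RPMI, 10% FCS) seeded at 5000 per well and left overnight. Compound was added at a single 30 µM concentration in 1% FCS medium (DMSO max. 0.2%). Cells grew 3–4 days at 37 °C, 5% CO₂, with no medium change, and were read by MTT. Percent inhibition is the mean of duplicates that differed by ≤10%.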

786-0 [2] = assay: Antiproliferative activity against human 786-0 cells assessed as inhibition of cell growth measured after 3 to 4 days by MTT assay; assay type: functional; conditions: time 3-4 day
Method in brief: (§1)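 786-O or U937 cells grown in RPMI with 2 mM L-glutamine, 1% pen/strep and 10% FCS. Cells were seeded at 5000 per well and left overnight, then switched to 1% FCS medium containing compound or DMSO (max. 0.2% final). Growth ran 3–4 days at 37 °C in 5% CO₂ without medium change, followed by MTT read-out. GI50 is the mean ± SD of at least two independent experiments.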

U-937 = assay: Antiproliferative activity against human U-937 cells assessed as inhibition of cell growth measured after 3 to 4 days by MTT assay; assay type: functional; conditions: time 3-4 day; method in brief: as §1
[3] = Antiproliferative activity against HEK293 cells assessed as inhibition of cell growth measured after 3 to 4 days by MTT assay; assay type: toxicity, cell-based; conditions: human, time 3-4 day
Method in brief: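 HEK293 cells grown in DMEM with 2 mM L-glutamine, 1% pen/strep and 10% FCS. Cells were seeded at 5000 per well, left overnight, then given medium with 1% FCS plus compound or DMSO (max. 0.2% final). They were grown 3–4 days at 37 °C in 5% CO₂ with no medium change, and growth was read by MTT.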

786-0 [4] = assay: Induction of cell death in human 786-0 cells assessed as cell viability at 5 uM measured after 11 hrs by CellCyteX live-cell microscopy analysis; assay type: functional, cell-based
Method in brief: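 786-O cells seeded at 3×10³ per well and grown 24 h. Compound was then added in culture medium containing 125 nM Cytotox Green, at 0.2% (v/v) final DMSO, and kept at 37 °C in 5% CO₂. Green fluorescence images of dead cells were taken every 3 h by live-cell microscopy and normalized to the DMSO control. Results are representative of three independent measurements.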

[5] = Upregulation of PARP cleavage in human U-937 cells by measuring signal 1 at 2 uM measured after 48 hrs by immunoblot analysis; assay type: functional
Method in brief: (§2)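 U937 cells exposed to compound or DMSO for 48 h, then lysed in Laemmli buffer. Lysates were run on 8–16% gradient SDS-PAGE, semi-dry blotted to PVDF and probed for PARP. Detection used IR-fluorescent secondary antibodies. The cleaved/uncleaved PARP signal ratio was obtained by densitometry. Results are representative of two independent experiments.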

[6] = Upregulation of PARP cleavage in human U-937 cells by measuring signal 1 at 5 uM measured after 48 hrs by immunoblot analysis; assay type: functional; method in brief: as §2
[7] = Upregulation of PARP cleavage in human U-937 cells by measuring signal 2 at 2 uM measured after 48 hrs by immunoblot analysis; assay type: functional
Method in brief: (§3)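 U937 lymphoma cells grown in RPMI with 2 mM L-glutamine, 1 % pen/strep and 10 % FCS; exposed to compound or DMSO solvent control for 48 h. Total cellular proteins harvested and immunoblotted with an antibody against phosphorylated CK2-substrate motifs and for PARP. Read-out is the densitometric ratio of cleaved to uncleaved PARP signal. Representative of two independent experiments.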

[8] = Upregulation of PARP cleavage in human U-937 cells by measuring signal 2 at 5 uM measured after 48 hrs by immunoblot analysis; assay type: functional; method in brief: as §3
[9] = Upregulation of PARP cleavage in human U-937 cells by measuring signal 2 at 10 uM measured after 48 hrs by immunoblot analysis; assay type: functional; method in brief: as §2
[10] = target: Signal transducer and activator of transcription 3 (Homo sapiens) (UniProt P40763); assay: Inhibition of STAT3 phosphorylation in human 786-O cells at 10 uM measured after 48 hrs by immunoblot analysis relative to control
[11] = target: T1, Hsp90 co-chaperone Cdc37 (Homo sapiens) (UniProt Q16543); assay: Inhibition of CDC37 phosphorylation in human 786-O cells at 10 uM measured after 48 hrs by immunoblot analysis relative to control
T1 sequence (whole entry): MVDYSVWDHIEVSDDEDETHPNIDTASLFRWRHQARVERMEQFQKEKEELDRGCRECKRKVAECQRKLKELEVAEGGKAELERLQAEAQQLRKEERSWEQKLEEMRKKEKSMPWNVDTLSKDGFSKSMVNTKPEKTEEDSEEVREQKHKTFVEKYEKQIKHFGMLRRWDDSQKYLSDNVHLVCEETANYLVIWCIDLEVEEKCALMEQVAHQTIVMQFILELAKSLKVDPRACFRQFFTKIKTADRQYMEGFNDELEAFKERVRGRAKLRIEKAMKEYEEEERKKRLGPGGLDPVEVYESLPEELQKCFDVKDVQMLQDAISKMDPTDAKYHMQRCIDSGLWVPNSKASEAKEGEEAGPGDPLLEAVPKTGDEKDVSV

[12] = target: Eukaryotic translation initiation factor 2 subunit 2 (Homo sapiens) (UniProt P20042); assay: Inhibition of eIF2beta phosphorylation in human 786-O cells at 10 uM measured after 48 hrs by immunoblot analysis relative to control
HCT-116 = assay: Antiproliferative activity against human HCT-116 cells measured after 72 hrs by alamar blue staining based fluorescence assay; assay type: functional
[13] = target: T2, Casein kinase II subunit alpha (Homo sapiens, UniProt P68400); assay: Inhibition of CK2alpha (unknown origin) assessed as residual activity at 5 uM relative to control
Target sequence in this assay (P68400 whole entry, looked up): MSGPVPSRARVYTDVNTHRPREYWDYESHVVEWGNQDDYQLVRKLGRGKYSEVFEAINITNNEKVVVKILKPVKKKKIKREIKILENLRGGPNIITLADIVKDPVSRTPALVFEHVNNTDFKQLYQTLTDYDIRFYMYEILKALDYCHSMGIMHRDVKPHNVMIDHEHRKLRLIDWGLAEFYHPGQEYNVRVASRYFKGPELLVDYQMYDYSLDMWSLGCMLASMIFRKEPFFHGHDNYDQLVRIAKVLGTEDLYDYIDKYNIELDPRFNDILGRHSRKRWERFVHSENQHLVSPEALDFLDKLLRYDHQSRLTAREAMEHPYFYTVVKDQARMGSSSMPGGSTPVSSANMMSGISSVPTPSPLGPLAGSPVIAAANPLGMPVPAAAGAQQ

[14] = target: T2, Casein kinase II subunit alpha; assay: Inhibition of CK2alpha (unknown origin)
Target sequence in this assay (P68400 whole entry): as the sequence (P68400 whole entry, looked up) above

Chain of Signal transducer and activator of transcription 3 (Homo sapiens) (P40763 whole entry): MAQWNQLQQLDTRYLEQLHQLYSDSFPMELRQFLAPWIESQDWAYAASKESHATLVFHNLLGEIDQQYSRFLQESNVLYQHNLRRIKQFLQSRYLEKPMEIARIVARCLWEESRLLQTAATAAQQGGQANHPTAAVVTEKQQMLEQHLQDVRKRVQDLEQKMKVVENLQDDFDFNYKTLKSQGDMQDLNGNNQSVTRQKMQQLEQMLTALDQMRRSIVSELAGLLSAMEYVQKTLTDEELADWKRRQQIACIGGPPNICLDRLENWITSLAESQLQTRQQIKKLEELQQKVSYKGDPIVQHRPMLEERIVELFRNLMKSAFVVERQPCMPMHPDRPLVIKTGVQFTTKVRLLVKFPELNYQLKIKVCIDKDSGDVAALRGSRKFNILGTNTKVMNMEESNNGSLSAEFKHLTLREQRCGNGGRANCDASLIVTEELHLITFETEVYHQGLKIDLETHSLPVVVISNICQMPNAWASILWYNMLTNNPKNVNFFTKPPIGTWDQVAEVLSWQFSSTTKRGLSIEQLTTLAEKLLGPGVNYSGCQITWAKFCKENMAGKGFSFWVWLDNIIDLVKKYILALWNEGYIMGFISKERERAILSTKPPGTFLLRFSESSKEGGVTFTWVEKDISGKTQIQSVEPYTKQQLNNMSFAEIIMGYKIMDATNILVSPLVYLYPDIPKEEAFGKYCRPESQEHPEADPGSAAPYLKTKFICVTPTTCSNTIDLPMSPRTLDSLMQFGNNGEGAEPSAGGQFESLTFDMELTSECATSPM
Chain of Eukaryotic translation initiation factor 2 subunit 2 (Homo sapiens) (P20042 whole entry): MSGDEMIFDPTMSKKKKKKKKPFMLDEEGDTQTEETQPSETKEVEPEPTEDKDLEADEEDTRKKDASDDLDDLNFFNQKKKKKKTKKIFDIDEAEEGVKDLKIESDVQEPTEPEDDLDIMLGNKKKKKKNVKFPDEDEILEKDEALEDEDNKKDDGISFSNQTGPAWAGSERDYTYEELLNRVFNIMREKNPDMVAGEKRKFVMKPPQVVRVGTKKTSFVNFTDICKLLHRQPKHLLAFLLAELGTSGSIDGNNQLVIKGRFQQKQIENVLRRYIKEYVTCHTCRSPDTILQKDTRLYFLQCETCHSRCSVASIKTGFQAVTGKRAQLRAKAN

Structure (SMILES): COc1ccccc1N1CCN(c2ncnc3sc4c(c23)CCNC4)CC1
inhibition at 30 µM (786-0 [1]): 36.7%

Structure (SMILES): Cc1cccc(N2CCN(c3ncnc4sc5c(c34)CCNC5)CC2)c1
inhibition at 30 µM (786-0 [1]): 47.2%

Structure (SMILES): Cc1nc2c(Br)c(Br)c(Br)c(Br)c2n1CCCN
Activity [13]: 23%
IC50 [14]: 0.15 µM

Structure (SMILES): COc1ccc(N2CCN(c3ncnc4sc5c(c34)CCNC5)CC2)cc1
inhibition at 30 µM (786-0 [1]): 27.7%

Structure (SMILES): c1ccc(N2CCN(c3ncnc4sc5c(c34)CCNC5)CC2)cc1
inhibition at 30 µM (786-0 [1]): 15.9%

Structure (SMILES): Fc1ccccc1N1CCN(c2ncnc3sc4c(c23)CCNC4)CC1
inhibition at 30 µM (786-0 [1]): 35.8%

Structure (SMILES): Fc1ccc(N2CCN(c3ncnc4sc5c(c34)CCNC5)CC2)cc1
inhibition at 30 µM (786-0 [1]): 25.3%

Now from value to compound, other results behind:

GI50 (786-0 [2]): 6.6 µM
Structure (SMILES): Brc1ccccc1/C=N/Nc1ncnc2sc3c(c12)CCNC3
inhibition at 30 µM (786-0 [1]): 99.2%

GI50 (786-0 [2]): 5.5 µM
GI50 (U-937): 4 µM
inhibition [10]: 100%
inhibition [11]: 73%
inhibition [12]: 96%
Structure (SMILES): O=C(O)c1ccc2c(c1)nc(Nc1cccc(Cl)c1)c1ccncc12 [SILMITASERTIB]
inhibition (786-0 [1]): inactive
GI50 [3]: > 30 µM
Activity (786-0 [4]): Not active; Compound Showed Poor Efficacy To Induce Cell Death
Activity [5]: 82%
Activity [6]: 88%
Activity [7]: 0%
Activity [8]: 91%
Activity [9]: 39%

GI50 (786-0 [2]): 14.7 µM
Structure (SMILES): Cc1ccc(N2CCN(c3ncnc4sc5c(c34)CCNC5)CC2)cc1
inhibition at 30 µM (786-0 [1]): 78.2%

GI50 (786-0 [2]): 5.7 µM
GI50 (U-937): 1.8 µM
GI50 (HCT-116): > 10 µM
Structure (SMILES): CCC(=O)Nc1cc(Nc2cc(NC3CC3)n3ncc(C#N)c3n2)ccc1C
GI50 [3]: > 30 µM
Activity (786-0 [4]): Not active; Compound Showed Poor Efficacy To Induce Cell Death
Activity [6]: 91%
Activity [7]: 0%

GI50 (786-0 [2]): 29.5 µM
Structure (SMILES): COc1cccc(N2CCN(c3ncnc4sc5c(c34)CCNC5)CC2)c1
inhibition at 30 µM (786-0 [1]): 50.2%

GI50 (786-0 [2]): 15 µM
Structure (SMILES): Fc1cccc(N2CCN(c3ncnc4sc5c(c34)CCNC5)CC2)c1
inhibition at 30 µM (786-0 [1]): 74.6%

GI50 (786-0 [2]): 30 µM
Structure (SMILES): Cc1ccccc1N1CCN(c2ncnc3sc4c(c23)CCNC4)CC1
inhibition at 30 µM (786-0 [1]): 52.1%
